Bioassay records deposited in PubChem by several laboratories.
NALP1 yeast inh – blocks the NALP1 inflammasome reconstituted in yeast; 0.61% of 280,000 active; inhibition, % at 10 µM; S. cerevisiae NALP1/ASC/caspase-1 growth, X-gal OD620, 72 h; in the data active = inhibition mostly above about 24%, no sharp cut-off; inactive = mostly below about 32%
ALR H2O2 inh – human ALR oxidase inhibition via reduced H2O2; P55789; purified ALR, DTT oxidation, H2O2 HRP-luminol luminescence; inhibition, % (concentration not given with the values); 3.8% of 290,000 active;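 active = mean replicate inhibition above about 79%, with every replicate also reaching it, limit read from the data; inconclusive = only one of the two criteria met; inactive = mean below limit and not every replicate reaching it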
Target sequence (P55789 whole entry, looked up): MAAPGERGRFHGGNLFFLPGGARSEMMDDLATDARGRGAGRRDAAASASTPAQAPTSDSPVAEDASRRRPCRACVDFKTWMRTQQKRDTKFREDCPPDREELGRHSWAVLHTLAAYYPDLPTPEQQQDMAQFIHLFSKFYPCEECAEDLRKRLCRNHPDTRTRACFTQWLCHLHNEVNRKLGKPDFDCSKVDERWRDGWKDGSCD
ATG4B inhibitor – blocks human ATG4B protease cleavage of LC3 substrate | Q9Y4P1 | ATG4B cleavage of LC3-PLA2, NBD-HPC fluorescence, 1 h | inhibition, % at 8.33 µM | 0.51% of 340,000 active; in the data active = inhibition above about 40%
Target sequence (Q9Y4P1 whole entry, looked up): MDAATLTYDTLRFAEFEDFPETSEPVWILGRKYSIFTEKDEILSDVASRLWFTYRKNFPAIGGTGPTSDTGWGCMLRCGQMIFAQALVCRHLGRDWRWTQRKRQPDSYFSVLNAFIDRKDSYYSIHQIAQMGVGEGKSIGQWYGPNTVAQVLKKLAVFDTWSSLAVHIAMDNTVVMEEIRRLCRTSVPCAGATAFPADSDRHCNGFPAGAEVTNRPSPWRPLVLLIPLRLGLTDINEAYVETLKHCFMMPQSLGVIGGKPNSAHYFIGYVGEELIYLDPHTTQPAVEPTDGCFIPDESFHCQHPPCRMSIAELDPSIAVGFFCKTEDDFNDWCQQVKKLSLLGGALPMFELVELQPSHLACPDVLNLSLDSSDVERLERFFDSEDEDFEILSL
Calb FLC – C. albicans growth modulation with fluconazole. growth inhibition, % (test concentration not listed). 0.57% of 300,000 active. C. albicans CaCi-2 + fluconazole, Alamar Blue growth, 48 h. AID 1979;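 active = growth inhibition above about 58% in most replicates, limit read from the data, passing the limit was not always enough; inconclusive = exactly half the replicates above a set limit; inactive = most replicates below a set limit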;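 also: all wells also contain fluconazole at 8 µg/ml as a sub-toxic cotreatment; 0% = median of DMSO wells and 100% = median of geldanamycin control wells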
UCH37 inh – blocks the human deubiquitinase UCH37 | Q9Y5K5 | purified proteasome/UCH37, Ub-AMC cleavage fluorescence | inhibition, % (test concentration not listed) | 0.33% of 330,000 active;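 active = mean inhibition over replicate wells above about 20%, limit read from the data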;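 also: 0% = compound-free wells with enzyme and 100% = wells lacking proteasome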
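system = Proteasome-associated human UCH37 deubiquitinase | amount = 0.15 nM proteasome as dispensed | medium = pH 7.4 Tris-HCl (50 mM) with ovalbumin, ATP-MgCl2, DTT | incubation = 30 min preincubation with enzyme, 25 min cleavage at room temperature | detection = AMC fluorescence 355/460 nm | read-out basis = percent inhibition | controls = no-proteasome and no-compound wells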
NLRP3 yeast inh – inhibitors of NALP3 inflammasome in yeast | Yeast reconstituted NLRP3/ASC/caspase-1, beta-gal luminescence, 24 h | inhibition, % at 10 µM | 0.39% of 330,000 active | AID 2825;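 active = inhibition of 50% or more; inactive = inhibition below 50%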;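 also: plate controls were induced DMSO wells for no effect and uninduced yeast grown without galactose for full effect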
* marks the source's active call; other numbers are inactive results; u = inconclusive; x = not tested or not shown. Sampled rows, rich in hits. Any-hit rate of the full collection: about 4.8%.

SMILES | NALP1 yeast inh | ALR H2O2 inh | ATG4B inhibitor | Calb FLC | UCH37 inh | NLRP3 yeast inh
CC1(C)CC(=O)CC(=NNC(=O)C2CC23CCC3)C1 (stereo not given) | x | x | x | x | 0 | x
CC(=NNC(=S)Nc1c(C)cccc1C)c1ccc(O)cc1 | x | x | x | x | 2 | x
CCOC(=O)Nc1ccc(OC)cc1S(=O)(=O)N1CCCCC1 | x | -2 | -6 | 1 | 29* | 17
COc1ccc(NC2CCCN(C(=O)c3ccc4[nH]c(C)c(C)c4c3)C2)cc1 (stereo not given) | 22 | 88* | 24 | -28 | 1 | 8
C=CCn1c(Cc2cccc3ccccc23)n[nH]c1=S | 14 | 92* | 3 | 2 | 1 | 10
COC(=O)NN=Cc1cn(CCOc2cccc(OC)c2)c2ccccc12 | x | x | x | x | 5 | x
COc1ccc(N2CCN(CCC(O)c3ccc4ccccc4c3)CC2)cc1 (stereo not given) | 40* | 52 | -6 | -11 | 3 | 28
COc1cc(/C=N/NC(=O)c2nc(-c3ccccc3)n(-c3ccccc3)n2)ccc1O | -4 | 85* | -16 | 25 | x | -7
Cc1ccsc1C=c1sc2ncnn2c1=O | x | x | x | x | 9 | x
O=C(CNC(=O)c1ccccc1Br)NN=Cc1ccco1 | x | x | x | x | 0 | x
N#CC1CC(c2ccccc2)=NN1c1ccccc1[N+](=O)[O-] (stereo not given) | 2 | -9 | 22 | 85* | 3 | 22
NC(=NOC(=O)c1ccccc1F)c1nonc1N | x | x | x | x | 0 | x
Cc1csc(NC(=O)CSc2nnc(-c3ccncc3)o2)n1 | 1 | -55 | -9 | 10 | 3 | 19
O=C(C1=C(O)C(=O)N(c2nccs2)C1c1ccccc1)c1cc2ccccc2o1 (stereo not given) | 8 | 96* | -16 | 42 | 5 | 15
O=[N+]([O-])c1ccc(C2CCCC/C2=N/OCc2ccc(F)cc2)c([N+](=O)[O-])c1 (stereo not given) | 22 | 1 | 5 | 115* | x | 29
COc1ccc(C=NNc2nc(-c3cccc(S(=O)(=O)N4CCCC4)c3)cs2)c(OC)c1 | x | x | x | x | -83 | x
NC(=NOC(=O)c1cccc2ccccc12)c1cccc([N+](=O)[O-])c1 | x | x | x | x | 1 | x
O=C(NN=Cc1ccc(O)cc1)C(=O)NN=Cc1ccc(O)cc1 | x | x | -6 | x | -4 | x
COc1ccc(OC)c(C2=NOC(C(=O)Nc3cc(C)on3)C2)c1 (stereo not given) | 34* | -14 | 3 | -7 | 1 | -3
CCOc1cc(S(=O)(=O)NCc2ccccc2)c(OCC)cc1-n1cnnn1 | x | -3 | 2 | 100* | -69 | -7
Cc1ccc(S(=O)(=O)C(C#N)c2nc3ccccc3nc2N2CCN(C)CC2)cc1C (stereo not given) | 25 | 22 | -6 | 83* | -69 | 2
Cc1cc(=O)oc2c(N)c(O)ccc12 | x | 97* | -6 | 2 | 3 | 4
CC(=O)Nc1ccc(Nc2ccccc2)cc1 | 14 | 99* | -7 | -4 | 1 | 10
O=C(CSc1ncnc2ccccc12)Nc1ccc2c(c1)OCCO2 | 3 | 95* | -12 | -24 | 8 | 19
CC(=NN1CCN(Cc2cccc3ccccc23)CC1)c1ccco1 | x | x | x | x | 4 | x
SMILES | NALP1 yeast inh | ALR H2O2 inh | ATG4B inhibitor | Calb FLC | UCH37 inh | NLRP3 yeast inh
Oc1ccc(Br)cc1C=NN1CCN(Cc2ccccc2)CC1 | x | x | x | x | 7 | x
S=C(N/N=C/c1ccc2ncccc2c1)Nc1ccccc1 | 10 | 4 | -8 | 88* | x | 22
O=C(CSC1CCCCC1)N1CCN(c2ccccc2)CC1 | 15 | 98* | -8 | -5 | 2 | 12
S=c1[nH]nc(Cc2ccccc2)n1Cc1ccco1 | 13 | 89* | 3 | -2 | 1 | 9
CCN(CC)c1ccc(NC(=O)c2nc3nc(C)cc(C(F)F)n3n2)cc1 | 32 | 99* | -4 | 14 | 7 | 18
CCOC(=O)N1CCN(C(=O)c2ccc3c(c2)N(CC)CCS3)CC1 | -2 | 47 | 1 | -6 | -27 | 14
CC(=O)N1CCN(c2ccc(NC(=O)c3ccc(Cl)cc3)cc2)CC1 | 11 | 3 | 4 | 6 | x | 5
O=Cc1ccccc1Oc1ccccc1 | 35 | -30 | -2 | 0 | -5 | -17
C(=NN=Cc1cccs1)c1cccs1 | x | x | x | x | 3 | x
O=C(Nc1cccc(F)c1)N1CC=C(c2ccc(Cl)cc2)CC1 | 39* | -1 | -6 | 3 | 1 | 17
COc1ccc(C=NNC(=O)c2ccncc2)cc1Cn1nc([N+](=O)[O-])c(Br)c1C | x | x | x | x | 1 | x
O=C(N/N=C/c1cccc(Oc2ccccc2)c1)c1ccccc1Br | 32* | -5 | -2 | -1 | x | 19
COc1ccc(N(CC(=O)NN=Cc2cccnc2)S(=O)(=O)c2ccccc2)c(OC)c1 | x | x | x | x | 0 | x
COc1ccc(N2CCN(C(=O)NCc3ccc(OC)c(OC)c3)CC2)cc1 | 19 | 89* | -1 | 14 | 4 | 21
C=C(C)C(=O)OC1(C(F)(F)F)Oc2cc(C)ccc2NC1=O (stereo not given) | 10 | 98* | -3 | 7 | 3 | 13
COc1ccc(Cn2c(C3CCCCC3)nc3c(c(=O)c4ccccc4n3C)c2=O)cc1 | -9 | -1 | -8 | 13 | 9 | 1
Cc1nn(-c2ccccc2)c(Cl)c1C=NNc1nc2ccccc2n1C | x | x | x | x | 3 | x
Cn1c(=O)cc(Nc2ccccc2)[nH]c1=O | 6 | x | -2 | 8 | 1 | 21
CN(c1ccccc1C(=O)N1CCN(Cc2ccc3c(c2)OCO3)CC1)S(C)(=O)=O | 36* | 0 | 0 | 0 | 6 | 23
Nc1ccc(C(=O)NN=Cc2cccc(Oc3ccccc3)c2)cc1 | x | x | x | x | -2 | x
O=S(=O)(Nc1nc(-c2ccccc2)cs1)c1cc(Cl)ccc1Cl | 10 | 90* | 8 | 96* | 2 | 6
O=S(=O)(c1ccc2ccccc2c1)N1CCN=C1SCc1cccnc1 | 5 | 99* | -8 | 50 | 6 | 11
CCOC(=O)C1=C(C)NC(=O)NC1c1ccc(N(C)C)cc1 (stereo not given) | x | x | -4 | -6 | 5 | 7
S=c1nc(-c2ccccc2Cl)[nH][nH]1 | -7 | 99* | 7 | 9 | 0 | 7
Cc1ccc(OCCn2cc(/C(N)=N/O)c3ccccc32)cc1C | -14 | 78* | 1 | 23 | 4 | 13
O=C(CNS(=O)(=O)c1ccccc1F)Nc1ccc(N2CCOCC2)cc1 | 0 | 94* | -7 | -5 | 6 | 0
CN(C)c1ccc(NS(=O)(=O)c2cccc(Cl)c2)cc1 | 14 | 99* | 1 | -14 | 2 | 26
CCCc1nnc(SCC(=O)Nc2ccc(OCC)cc2)n1N | -14 | 98* | -9 | -7 | -7 | 0
Cc1cccn2cc(-c3cccc(S(=O)(=O)N4CC(C)OC(C)C4)c3)nc12 (stereo not given) | -2 | 97* | 0 | 4 | -3 | -10
